Tested on: not listed separately
Experiment: Metabolic stability in human liver microsomes assessed as compound remaining at 3 uM measured after 10 min
Format: ADME
Details: read-out: Stability
Method in brief: (§1)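 Test compound at 3.0 µM incubated with liver microsomes for 10 minutes; read-out is percent of parent remaining.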

Row | SMILES | remaining at 10 min, 3 µM [%]
1 | COc1cc(-n2cnc3cc(-c4ccc(Cl)cc4)sc3c2=O)ccc1OCC(C)(C)O | 100

Tested on: not listed separately
Experiment: Metabolic stability in rat liver microsomes assessed as compound remaining at 3 uM measured after 10 min
Format: ADME
Details: read-out: Stability
Method in brief: as §1

Row | SMILES | remaining at 10 min, 3 µM [%]
2 | COc1cc(-n2cnc3cc(-c4ccc(Cl)cc4)sc3c2=O)ccc1OCC(C)(C)O | 98

Tested on: not listed separately
Experiment: Metabolic stability in mouse liver microsomes assessed as compound remaining at 3 uM measured after 10 min
Format: ADME
Details: read-out: Stability
Method in brief: as §1

Row | SMILES | remaining at 10 min, 3 µM [%]
3 | COc1cc(-n2cnc3cc(-c4ccc(Cl)cc4)sc3c2=O)ccc1OCC(C)(C)O | 90

Tested on: not listed separately
Experiment: Solubility of the compound in phosphate buffer at pH 6.4
Format: physicochemical
Details: not given
Method in brief: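 Solubility of parent compounds and prodrugs measured in 50 mM phosphate buffer, pH 6.4.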

Row | SMILES | solubility [µg/mL]
4 | COc1cc(-n2cnc3cc(-c4ccc(Cl)cc4)sc3c2=O)ccc1OCC(C)(C)O | < 1
5 | COc1cc(-n2cnc3cc(-c4ccc(Cl)cc4)sc3c2=O)ccc1OCC1(OC(=O)CN)CCC1 | < 1
6 | COc1cc(-n2cnc3cc(-c4ccc(Cl)cc4)sc3c2=O)ccc1OCC(C)(C)OP(=O)(O)O | < 1
7 | COc1cc(-n2cnc3cc(-c4ccc(Cl)cc4)sc3c2=O)ccc1OCC1(OC(=O)CN)CC(F)(F)C1 | < 1

Tested on: not listed separately
Experiment: Lipophilicity, log P of the compound at pH 7 by HPLC analysis
Format: physicochemical
Details: buffer
Method in brief: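 LogP determined by HPLC at pH 7.0.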

Row | SMILES | logP
8 | COc1cc(-n2cnc3cc(-c4ccc(Cl)cc4)sc3c2=O)ccc1OCC(C)(C)O | 4.5

Tested on: not listed separately
Experiment: Protein binding in rat plasma assessed as unbound fraction
Format: ADME, cell-free
Details: not given
Method in brief: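 Plasma protein binding reported as % free drug in rat, DIO rat, dog, cynomolgus monkey, rabbit and human plasma.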

Row | SMILES | Fu [%]
9 | COc1cc(-n2cnc3cc(-c4ccc(Cl)cc4)sc3c2=O)ccc1OCC(C)(C)O | 0.8

Tested on: not listed separately
Experiment: AUC in Sprague-Dawley rat assessed as parent compound level at 10 mg/kg, po measured after 8 hrs
Format: ADME, organism-based
Set-up: dose 10 mg/kg, time < 8 hr, route oral
Details: in vivo

Row | SMILES | AUC [µM·h]
10 | COc1cc(-n2cnc3cc(-c4ccc(Cl)cc4)sc3c2=O)ccc1OCC1(OC(=O)CN)CC1 | 5.9
11 | COc1cc(-n2cnc3cc(-c4ccc(Cl)cc4)sc3c2=O)ccc1OCC1(OC(=O)CN)CCC1 | 1.3
12 | COc1cc(-n2cnc3cc(-c4ccc(Cl)cc4)sc3c2=O)ccc1OCC1(OC(=O)CN)COC1 | 34.9
13 | COc1cc(-n2cnc3cc(-c4ccc(Cl)cc4)sc3c2=O)ccc1OCC1(OC(=O)CN)CC(F)(F)C1 | 38.1

Tested on: not listed separately
Experiment: Drug uptake in Sprague-Dawley rat brain assessed as parent compound level at 10 mg/kg, po measured after 8 hrs
Format: ADME, organism-based
Details: read-out: Drug uptake
Method in brief: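 Sprague-Dawley rats dosed orally once at 10 mg/kg as parent or glycinate prodrug (prodrug dose adjusted to parent), vehicle 0.5% Methocel/0.1% Tween 80/99.4% water; parent compound measured in brain 8 h post dose, n = 2.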

Row | SMILES | concentration at 8 h [nM]
14 | COc1cc(-n2cnc3cc(-c4ccc(Cl)cc4)sc3c2=O)ccc1OCC1(OC(=O)CN)CC1 | < 3
15 | COc1cc(-n2cnc3cc(-c4ccc(Cl)cc4)sc3c2=O)ccc1OCC(C)(C)O | 7800
16 | COc1cc(-n2cnc3cc(-c4ccc(Cl)cc4)sc3c2=O)ccc1OCC1(OC(=O)CN)CCC1 | < 3
17 | COc1cc(-n2cnc3cc(-c4ccc(Cl)cc4)sc3c2=O)ccc1OCC1(OC(=O)CN)COC1 | 1130
18 | COc1cc(-n2cnc3cc(-c4ccc(Cl)cc4)sc3c2=O)ccc1OCC1(OC(=O)CN)CC(F)(F)C1 | 11300

Tested on: not listed separately
Experiment: Plasma concentration in Sprague-Dawley rat assessed as parent compound level at 10 mg/kg, po measured after 8 hrs
Format: ADME, organism-based
Details: not given
Method in brief: (§2)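 SD rats given 10 mg/kg orally as parent or glycine prodrug (prodrug dose adjusted to parent), in 0.5% Methocel/0.1% Tween 80/99.4% water. Plasma and brain levels of parent measured 8 h post dose, n = 2; 0–8 h plasma AUC also determined.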

Row | SMILES | concentration at 8 h [nM]
19 | COc1cc(-n2cnc3cc(-c4ccc(Cl)cc4)sc3c2=O)ccc1OCC1(OC(=O)CN)CC1 | 113
20 | COc1cc(-n2cnc3cc(-c4ccc(Cl)cc4)sc3c2=O)ccc1OCC(C)(C)O | 3530
21 | COc1cc(-n2cnc3cc(-c4ccc(Cl)cc4)sc3c2=O)ccc1OCC1(OC(=O)CN)CCC1 | 15
22 | COc1cc(-n2cnc3cc(-c4ccc(Cl)cc4)sc3c2=O)ccc1OCC1(OC(=O)CN)COC1 | 1160
23 | COc1cc(-n2cnc3cc(-c4ccc(Cl)cc4)sc3c2=O)ccc1OCC1(OC(=O)CN)CC(F)(F)C1 | 4500

Tested on: Rattus norvegicus
Experiment: Antiobesity activity in DIO Sprague-Dawley rat assessed as body weight loss at 10 mg/kg, po qd for 4 days
Format: functional
Details: not given
Method in brief: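 Sprague-Dawley rats dosed orally once daily for 4 days at 3, 10 and 30 mg/kg (vehicle 0.5% Methocel/0.1% Tween 80/99.4% water), n = 8; body weight change from baseline versus vehicle-treated animals, value given for 10 mg/kg.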

Row | SMILES | Activity [%]
24 | COc1cc(-n2cnc3cc(-c4ccc(Cl)cc4)sc3c2=O)ccc1OCC1(OC(=O)CN)COC1 | 0
25 | COc1cc(-n2cnc3cc(-c4ccc(Cl)cc4)sc3c2=O)ccc1OCC1(OC(=O)CN)CC(F)(F)C1 | 6.4

Tested on: not listed separately
Experiment: Drug level in Sprague-Dawley rat brain assessed as 6-(4-chlorophenyl)-3-(4-((3-hydroxyoxetan-3-yl)methoxy)-3-methoxyphenyl)thieno[3,2-d]pyrimidin-4(3H)-one level measured on day 4 post 20 hrs of last dosage
Format: ADME, tissue-based
Details: in vivo, read-out: Ct
Method in brief: (§3)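 Sub-chronic study in Sprague-Dawley rats: oral glycinate prodrug at 3, 10 and 30 mg/kg once daily for 4 days, vehicle 0.5% Methocel/0.1% Tween 80/99.4% water; parent compound measured in brain on day 4 at 20 h.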

Row | SMILES | concentration [nM]
26 | COc1cc(-n2cnc3cc(-c4ccc(Cl)cc4)sc3c2=O)ccc1OCC1(OC(=O)CN)COC1 | < 3

Tested on: not listed separately
Experiment: Drug level in Sprague-Dawley rat brain assessed as 6-(4-chlorophenyl)-3-(4-((3,3-difluoro-1-hydroxycyclobutyl)methoxy)-3-methoxyphenyl)thieno[3,2-d]pyrimidin-4(3H)-one level measured on day 4 post 20 hrs of last dosage
Format: ADME, tissue-based
Details: in vivo, read-out: Ct
Method in brief: as §3

Row | SMILES | concentration [nM]
27 | COc1cc(-n2cnc3cc(-c4ccc(Cl)cc4)sc3c2=O)ccc1OCC1(OC(=O)CN)CC(F)(F)C1 | 7960

Tested on: not listed separately
Experiment: Plasma concentration in Sprague-Dawley rat assessed as 6-(4-chlorophenyl)-3-(4-((3-hydroxyoxetan-3-yl)methoxy)-3-methoxyphenyl)thieno[3,2-d]pyrimidin-4(3H)-one level measured on day 4 post 20 hrs of last dosage
Details: not given
Method in brief: (§4)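 SD rats dosed orally once daily for 4 days at 3, 10 and 30 mg/kg, as glycine prodrug in 0.5% Methocel/0.1% Tween 80 vehicle. Parent plasma and brain levels taken on day 4 at 20 h; n = 8. Biliary lesions examined.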

Row | SMILES | concentration [nM]
28 | COc1cc(-n2cnc3cc(-c4ccc(Cl)cc4)sc3c2=O)ccc1OCC1(OC(=O)CN)COC1 | 37

Tested on: not listed separately
Experiment: Plasma concentration in Sprague-Dawley rat assessed as 6-(4-chlorophenyl)-3-(4-((3,3-difluoro-1-hydroxycyclobutyl)methoxy)-3-methoxyphenyl)thieno[3,2-d]pyrimidin-4(3H)-one level measured on day 4 post 20 hrs of last dosage
Details: not given
Method in brief: as §4

Row | SMILES | concentration [nM]
29 | COc1cc(-n2cnc3cc(-c4ccc(Cl)cc4)sc3c2=O)ccc1OCC1(OC(=O)CN)CC(F)(F)C1 | 12800

Tested on: not listed separately
Experiment: Ratio of drug level in brain to plasma in Sprague-Dawley rat at 10 mg/kg, po measured after 8 hrs
Format: ADME, organism-based
Details: brain and plasma, read-out: BPR
Method in brief: as §2

Row | SMILES | Kp at 8 h
30 | COc1cc(-n2cnc3cc(-c4ccc(Cl)cc4)sc3c2=O)ccc1OCC1(OC(=O)CN)CC(F)(F)C1 | 2.5

Tested on: Rattus norvegicus
Experiment: Antiobesity activity in DIO Sprague-Dawley rat model assessed as reduction in body weight at 10 mg/kg, po qd for 28 days relative to vehicle control
Format: functional
Set-up: scale not given: the % may be the effect or the level left
Details: not given

Row | SMILES | Activity [%]
31 | Cc1c(C(=O)NN2CCCCC2)nn(-c2ccc(Cl)cc2Cl)c1-c1ccc(Cl)cc1 [RIMONABANT] | 8.5

Tested on: Rattus norvegicus
Experiment: Antiobesity activity in DIO Sprague-Dawley rat model assessed as reduction in caloric intake at 10 mg/kg, po qd for 28 days relative to vehicle control
Format: functional
Set-up: scale not given: the % may be the effect or the level left
Details: not given

Row | SMILES | Activity [%]
32 | Cc1c(C(=O)NN2CCCCC2)nn(-c2ccc(Cl)cc2Cl)c1-c1ccc(Cl)cc1 [RIMONABANT] | 27

Reference: ChEMBL document CHEMBL3856239, “Synthesis and Antiobesity Properties of 6-(4-Chlorophenyl)-3-(4-((3,3-difluoro-1-hydroxycyclobutyl)methoxy)-3-methoxyphenyl)thieno[3,2-d]pyrimidin-4(3H)-one (BMS-814580): A Highly Efficacious Melanin Concentrating Hormone Receptor 1 (MCHR1) Inhibitor” (J Med Chem, 2016)
